These results are taken from PMC11336475 (Heliyon, 2024).

A short description of experiment [1]: DPPH radical scavenging assay. The following applies: for EC50: DPPH radical scavenging; for Inhibition% ± SEM: DPPH, measured at 400 μM, 3 repetitions. Summed up: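 DPPH solution (110 μM) mixed with samples at various concentrations and kept in the dark for 30 min. Absorbance read at 517 nm. Percent inhibition and EC50 calculated from absorbance changes. Each concentration run in triplicate.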
(DPPH is a stable violet radical that fades when it is reduced.)

For experiment [2], the target named is tyrosinase enzyme (Agaricus bisporus, UniProt C7FF04). Description: Kinetic study of tyrosinase inhibition. In kind it is biochemical. To be noted: Lineweaver-Burk plot, L-DOPA substrate; Km increased, Vmax constant.
tyrosinase enzyme, sequence (C7FF04 2-392): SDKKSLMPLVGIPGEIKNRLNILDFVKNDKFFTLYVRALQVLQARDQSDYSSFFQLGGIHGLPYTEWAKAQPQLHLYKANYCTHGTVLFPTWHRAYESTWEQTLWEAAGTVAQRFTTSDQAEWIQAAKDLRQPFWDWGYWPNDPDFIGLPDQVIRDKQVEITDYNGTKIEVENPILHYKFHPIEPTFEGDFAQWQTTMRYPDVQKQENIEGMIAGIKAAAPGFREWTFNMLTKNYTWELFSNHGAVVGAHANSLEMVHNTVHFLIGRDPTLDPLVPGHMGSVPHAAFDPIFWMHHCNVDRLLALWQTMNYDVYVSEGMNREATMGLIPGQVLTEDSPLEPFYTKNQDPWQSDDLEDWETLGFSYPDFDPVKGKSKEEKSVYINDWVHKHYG

For `Cc1c(O)c(=O)ccn1-c1cccc(C(=O)N/N=C/c2ccccc2C(=O)O)c1` [Compound 6f, (E)-2-((2-(3-(3-Hydroxy-2-methyl-4-oxopyridin-1(4H)-yl)benzoyl) hydrazono)methyl) benzoic acid], in experiment [1], the EC50 (usually the concentration that produces a half-maximal response) is over 400 µM and the “Inhibition% ± SEM” value amounted to 35.01 ± 5.71%. For `Cc1c(O)c(=O)ccn1-c1cccc(C(=O)N/N=C/c2ccccc2Br)c1` [Compound 6e, (E)-N'-(2-bromobenzylidene)-3-(3-hydroxy-2-methyl-4-oxopyridin-1(4H)-yl)benzohydrazide], in experiment [1], the EC50 was over 400 µM and the “Inhibition% ± SEM” value is reported as 19.59 ± 1.76%. The like results for `COc1cccc(/C=N/NC(=O)c2cccc(-n3ccc(=O)c(O)c3C)c2)c1O` [Compound 6c, (E)-3-(3-Hydroxy-2-methyl-4-oxopyridin-1(4H)-yl)-N'-(2-hydroxy-3-methoxybenzylidene) benzohydrazide] were, in that order, over 400 µM and 48.06 ± 2.25%. Consider `COc1cc(/C=N/NC(=O)c2cccc(-n3ccc(=O)c(O)c3C)c2)ccc1O` [Compound 6b, (E)-3-(3-Hydroxy-2-methyl-4-oxopyridin-1(4H)-yl)-N'-(4-hydroxy-3-methoxybenzylidene)benzohydrazide], for which the type of inhibition result in experiment [2] is “competitive inhibitor”. For the same compound, the “Inhibition% ± SEM” value in experiment [1] stood at 84.64 ± 2.68%. For the compound `Cc1c(O)c(=O)ccn1-c1cccc(C(=O)NN=Cc2c(Cl)cccc2Cl)c1` [Compound 6h, N'-(2,6-dichlorobenzylidene)-3-(3-hydroxy-2-methyl-4-oxopyridin-1(4H)-yl)benzohydrazide], in experiment [1], the EC50 is over 400 µM and the “Inhibition% ± SEM” value is 44.55 ± 0.91%.

Regarding `Cc1c(O)c(=O)ccn1-c1cccc(C(=O)N/N=C/c2cccc(Cl)c2)c1` [Compound 6g, (E)-N'-(3-chlorobenzylidene)-3-(3-hydroxy-2-methyl-4-oxopyridin-1(4H)-yl) benzohydrazide], in experiment [1], the EC50 was over 400 µM and the “Inhibition% ± SEM” value amounted to 44.20 ± 2.41%. Take `COc1cc(OC)c(/C=N/NC(=O)c2cccc(-n3ccc(=O)c(O)c3C)c2)c(OC)c1` [Compound 6d, (E)-3-(3-Hydroxy-2-methyl-4-oxopyridin-1(4H)-yl)-N'-(2,4,6-trimethoxybenzylidene)benzohydrazide]: in experiment [1], the EC50 is over 400 µM and the “Inhibition% ± SEM” value was 35.16 ± 1.37%. As to `Cc1c(O)c(=O)ccn1-c1cccc(C(=O)N/N=C/Cc2ccccc2)c1` [Compound 6j, (E)-3-(3-Hydroxy-2-methyl-4-oxopyridin-1(4H)-yl)-N'-(2-phenylethylidene)benzohydrazide], the “Inhibition% ± SEM” value in experiment [1] was 68.59 ± 1.14%. With `O=c1c(O)c(-c2ccc(O)c(O)c2)oc2cc(O)cc(O)c12` [Quercetin, reference compound], the EC50 in experiment [1] was 8.98 ± 0.05 µM. In the case of `Cc1c(O)c(=O)ccn1-c1cccc(C(=O)N/N=C/c2ccc(O)c(O)c2)c1` [Compound 6a, (E)-N'-(3,4-dihydroxybenzylidene)-3-(3-hydroxy-2-methyl-4-oxopyridin-1(4H)-yl) benzohydrazide], in experiment [1], the “Inhibition% ± SEM” value was 90.06 ± 3.75%. Turning to `Cc1c(O)c(=O)ccn1-c1cccc(C(=O)N/N=C/c2cc(Cl)ccc2[N+](=O)[O-])c1` [Compound 6i, (E)-N'-(5-chloro-2-nitrobenzylidene)-3-(3-hydroxy-2-methyl-4-oxopyridin-1(4H)-yl)benzohydrazide], in experiment [1], a half-maximal response (EC50) required 174 µM and the “Inhibition% ± SEM” value came out at 67.65 ± 0.85%.
